Unmarked numbers belong to inactive results. Inconclusive results are not listed. Activity calls are given as the source filed them.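 The calls were made as follows, unless noted: active = RAM network inhibition above 8.4% in each of two replicates, 3 SD over the compound average; inconclusive = above 8.4% inhibition in only one replicate; inactive = 8.4% inhibition or less in each replicate.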
Tests used:
[1] = OD615 S. cerevisiae growth inhibition, permissive medium, pilot counter-assay, permissive growth control for S. cerevisiae lifespan shortening project (AID 705;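 active = growth inhibition above 25% in both replicates, a cutoff set 3 SD above the mean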); conditions: OD615, 24 h, at 10 µM, stronger effect = higher value
Summary of the method: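 Material: engineered DeaD yeast; compound dosing: one dose 10 µM, DMSO 0.25% final; measure: yeast growth inhibition indicated by reduced 24 h OD615; detection: OD615 turbidity read; incubation: cells pre-grown 4 h, then 24 h compound exposure, 30 °C humidified; medium: permissive synthetic complete medium with raffinose and galactose carbon sources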

[2] = Restrictive medium S. cerevisiae growth inhibition, OD615, pilot screen of yeast lifespan reduction project, restrictive growth control (AID 706;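 active = growth inhibition above a set limit, 3 SD over mean compound inhibition, in both replicates, cut at about 43% in these data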;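 also: modified DeaD lifespan yeast strain shifted to restrictive glucose medium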); conditions: OD615, 48 h, at 10 µM, stronger effect = higher value
Summary of the method: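 material = engineered S. cerevisiae DeaD strain | medium = glucose-based CSMM-D restrictive medium | times = 4 h pre-incubation, 48 h exposure at 30 °C | technique = OD615 absorbance reading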

[3] = viability gain of MRP-1-high H69AR cells under doxorubicin, pilot screen, MRP-1 activator project, CellTiter-Glo, duplicate (AID 807;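 active = viability increase at or above a cutoff of the median across tested compounds plus 3 SD, cut at about 8.5% in these data, passing the limit was not always enough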;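 also: compound pretreatment 18-22 h then 72 h combined with doxorubicin; 0% = doxorubicin alone and 100% = vehicle without doxorubicin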); conditions: H69AR viability with doxorubicin, CellTiter-Glo luminescence; at 10 µM; stronger effect = higher value
[4] = growth suppression of beta-catenin knockout HCT116, pilot screen, human colon tumor cells (AID 823;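 active = cell viability at or below a set limit in both duplicate runs, the limit being the all-compound median minus 4 SD, cut at about 23% in these data, passing the limit was not always enough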;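 also: 0% = wells killed by 20 µM Hyamine and 100% = untreated DMSO cell wells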); conditions: CellTiter-Glo, 60 h, at 10 µM, stronger effect = lower value
[5] = growth suppression of PTEN-deleted HCT116, pilot screen, cell-based, HCT116 clonal line, CellTiter-Glo (AID 824;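 active = viability at or below 27.92% in each of two runs, the all-compound median minus 4 SD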;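 also: 0% = 20 µM Hyamine control and 100% = vehicle cell control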); conditions: 60 h, at 10 µM, stronger effect = lower value
[6] = inhibitors of the yeast RAM network, pilot screen, dse1pr::URA3 reporter, 5-FOA selection (AID 869;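 active = inhibition over a set limit, the all-compound mean plus 3 SD, in both replicate runs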;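 also: 0% = DMSO wells with no growth and 100% = 10 µM 1-NA-PP1 with full growth; RAM network block rescues cells from 5-FOA so hits raise OD615 growth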); conditions: S. cerevisiae dse1pr::URA3 5-FOA growth, OD615, 2 d; at 10 µM; stronger effect = higher value; strain carries analog-sensitive mutant Cbk1 kinase
[7] = RAM signaling pathway blockade in yeast – S. cerevisiae, Pdr1DBD-CYC8 efflux-inhibited sensitized strain, primary screen (AID 1298);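 also: 0% = DMSO untreated cells without growth and 100% = 10 µM 1-NA-PP1 full growth; higher means more yeast growth rescued from 5-FOA killing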; conditions: S. cerevisiae cbk1-as DSE1-URA3 strain, 5-FOA growth OD615, 2 d; at 50 µM; stronger effect = higher value

SMILES | growth inhibition [1] | growth inhibition [2] [%] | viability increase [3] [%] | viability [4] [%] | viability [5] [%] | inhibition [6] [%] | RAM network inhibition [7] [%]
CCCCOc1ccccc1C1C(C(=O)OC)=C(C)N(C)C(C)=C1C(=O)OC | -4.46% | -5.04 | -3.49 | 83.1 | 79.8 | 0.225 | 8.12
C=CCSC1=C(C#N)C(c2ccc(OCC)cc2)CC(=O)N1 (stereo not drawn) | -11.9% | 15.4 | -1.8 | 94.5 | 88.2 | 1.47 | 4.8
CCCCCCn1c(CN2CCN(CCO)CC2)nc2c1c(=O)n(C)c(=O)n2C | -6.85% | -11.2 | -4.86 | 86.2 | 89.4 | 2.5 | 2.43
CCNc1nc2c(c(=O)[nH]c(=O)n2C)n1CC(C)C | -5.42% | -2.34 | -2.15 | 106 | 100 | 0.05 | 2.92
Cc1ccc(NC(=O)c2cc(-c3cccc(O)c3)on2)cc1C | -19.1% | -5.78 | -0.54 | 92.1 | 87 | 3.14 | 4.28
CCOc1cccc(OCCOCCN(C)Cc2ccccc2)c1 | 2.5% | -3.23 | -4.15 | 75.3 | 78.9 | 0.55 | 0.2
COC(=O)c1ccc(N2C(=O)CC(Sc3n[nH]c(C)n3)C2=O)cc1 (stereo not drawn) | 38.2% (active) | 19 | 1.12 | 96.6 | 93.2 | 1.42 | 2.32
CC1=CS/C(=C(/C#N)C(=O)N2CCCCC2)N1c1ccccc1 | -0.66% | -8.34 | -1.48 | 97.3 | 95.8 | 0.425 | 2.37
N#Cc1ccccc1N=C1CCCN1Cc1ccccc1 | -3.08% | 9.46 | 0.25 | 88.8 | 95.2 | 0.63 | 4.48
NS(=O)(=O)c1ccc(CCNC(=O)C2CCCN(S(=O)(=O)c3cccnc3)C2)cc1 (stereo not drawn) | -8.75% | -8.71 | -0.63 | 108 | 97.7 | 1.63 | 5.27
CCOC(=O)N1CCc2c(sc(NC(=O)c3ccc(S(=O)(=O)N4CCCC4)cc3)c2C#N)C1 | -3.65% | -5.41 | -1.2 | 99.1 | 85 | 2.04 | 5.32
CC(C)(C)N1C(=O)c2ccc(C(=O)Nc3nccs3)cc2C1=O | -7.12% | -7.02 | -0.27 | 106 | 103 | 0.64 | 0.63
COc1ccc(C2OC(=O)CC2C(=O)N2CCN(c3cc(Cl)ccc3C)CC2)cc1OC (stereo not drawn) | -0.42% | 4.67 | -2.26 | 96.8 | 95.5 | 0.44 | 2.7
Cc1ccccc1NC(=O)C1CC(Cl)=CCC1C(=O)O (stereo not drawn) | -2.29% | -0.385 | -0.5 | 101 | 96.9 | 1.52 | 6.8
COc1cccc(C2CC(c3ccc(Cl)cc3)n3nc(N)nc3N2)c1 (stereo not drawn) | -3.76% | 1.46 | 0.04 | 100 | 91.1 | 1.63 | 7.39
COc1ccc(Cn2nnc3c(=O)[nH]c(C4CCCN(C(=O)c5ccccc5)C4)nc32)cc1 (stereo not drawn) | -8.47% | -8.09 | -1.66 | 108 | 99.9 | -0.35 | 3.06
COc1ccc(S(=O)(=O)NCc2ccc3c(c2)cc(C)n3C)cc1 | -0.89% | -11.2 | -4.17 | 99.1 | 96 | 1.31 | 7.17
Cn1c(NC(=O)c2cc(Br)ccc2Cl)cc(=O)n(C)c1=O | 5.54% | -8.75 | -3.46 | 96.8 | 90.7 | 1.64 | 1.23
CCC(C)(C(=O)NC1CCCCC1)N(C(=O)C1CCC(=O)N1)c1ccc(C)cc1 (stereo not drawn) | 2.44% | -4.21 | -1.97 | 98.7 | 92.1 | 1.71 | 1.9
N#CC1=C2SCN(Cc3ccccc3)CN2C(=O)CC1c1ccccc1F (stereo not drawn) | -3.35% | 15.7 | -4.34 | 90.4 | 88.4 | 1.01 | 2.49
Cc1ccc(CC2S/C(=C(/C#N)C(=O)NCc3ccco3)N(c3ccccc3)C2=O)cc1 (stereo not drawn) | 1.42% | 2.41 | -7.76 | 45 | 60.6 | 0.44 | 1.64
C=CCn1c(O)c(C2=c3ccccc3=NC2=O)s/c1=N/c1nccs1 | -9.64% | -9.09 | -7.95 | 42.1 | 36 | 0.115 | 5.25
Cc1cccc2sc(NC(=O)c3ccc(Cl)s3)nc12 | -21.9% | -21.5 | -7.7 | 68.7 | 56 | 2.64 | 5.32
Cc1nn(C)c(C)c1S(=O)(=O)N(CC(=O)NCCN1CCOCC1)c1ccc(C(C)C)cc1 | -13.5% | -11.8 | -1.69 | 102 | 101 | 1.83 | 2.73

Reference: PubChem BioAssay
